Test results published in ChEMBL document CHEMBL4190216, “Asymmetric 1,5-diarylpenta-1,4-dien-3-ones: Antiproliferative activity in prostate epithelial cell models and pharmacokinetic studies” (Eur J Med Chem, 2017).

Legend:
PWR-1E [1] = assay: Potency index, ratio of curcumin IC50 to test compound IC50 for human PWR-1E cells expressing androgen receptor and PSA; assay type: functional
DU-145 [2] = assay: Potency index, ratio of curcumin IC50 to test compound IC50 for human DU145 cells; assay type: functional
PWR-1E [3] = assay: Antiproliferative activity against human PWR-1E cells expressing androgen receptor and PSA assessed as decrease in cell viability after 3 days by WST assay; assay type: functional, cell-based; settings: 72 h
In short: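 Non-malignant prostate epithelial PWR-1E (adenovirus 12/SV40-immortalized) was seeded at 5,000 per well. Cells were exposed for 3 days at 37 °C in a CO2 incubator to at least five concentrations, with DMSO as vehicle control. WST-1 reagent was then added for 3 h at 37 °C and absorbance read at 430 nm. IC50 came from linear inhibition, as the mean of triplicate determinations.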

DU-145 [4] = assay: Antiproliferative activity against human DU145 cells assessed as decrease in cell viability after 3 days by WST assay; assay type: functional, cell-based; settings: DU-145, 72 h
In short: (§1)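 Cells were seeded at 3,200 per well. PC-3 and LNCaP were grown in RPMI-1640 and DU-145 in EMEM, each with 10% FBS and 1% penicillin/streptomycin, at 37 °C and 5% CO2. Cells were exposed for 3 days to at least five concentrations, with DMSO as vehicle control. WST-1 reagent was then added for 3 h at 37 °C and absorbance read at 430 nm. IC50 came from linear inhibition, averaged over triplicates.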

PC-3 [5] = assay: Antiproliferative activity against human PC3 cells assessed as decrease in cell viability after 3 days by WST assay; assay type: functional, cell-based; settings: PC-3, 72 h; in short: as §1
LNCaP [6] = assay: Potency index, ratio of curcumin IC50 to test compound IC50 for human LNCAP cells; assay type: functional
PC-3 [7] = assay: Potency index, ratio of curcumin IC50 to test compound IC50 for human PC3 cells; assay type: functional
LNCaP [8] = assay: Antiproliferative activity against human LNCAP cells assessed as decrease in cell viability after 3 days by WST assay; assay type: functional, cell-based; settings: 72 h; in short: as §1

| Compound | Ratio IC50 (PWR-1E [1]) | Ratio IC50 (DU-145 [2]) | IC50 (PWR-1E [3]) | IC50 (DU-145 [4]) | IC50 (PC-3 [5]) | Ratio IC50 (LNCaP [6]) | Ratio IC50 (PC-3 [7]) | IC50 (LNCaP [8]) |
| --- | --- | --- | --- | --- | --- | --- | --- | --- |
| CCC(C)n1ccnc1/C=C/C(=O)/C=C/c1ccccn1 (centres undefined) | 52 | 77 | 170 nM | 340 nM | 300 nM | 57 | 85 | 240 nM |
| Cc1nc(-c2ccncc2)sc1/C=C/C(=O)/C=C/c1nccn1C(C)C | – | 40 | – | 660 nM | 800 nM | 25 | 32 | 540 nM |
| CCC(C)n1ccnc1/C=C/C(=O)/C=C/c1nc2ccccc2n1C(C)CC (centres undefined) | – | 75 | – | 350 nM | 240 nM | 41 | 106 | 330 nM |
| COc1cc(/C=C/C(=O)CC(=O)/C=C/c2ccc(O)c(OC)c2)ccc1O [CURCUMIN] | – | – | 8850 nM | – | – | – | – | – |
| CCn1c(/C=C/C(=O)/C=C/c2ccccn2)nc2ccccc21 | 221 | 57 | 40 nM | 460 nM | 230 nM | 113 | 111 | 120 nM |
| CCC(C)n1ccnc1/C=C/C(=O)/C=C/c1ccc(OC)c(OC)c1 (centres undefined) | – | 31 | – | 850 nM | 1330 nM | 15 | 19 | 910 nM |
| CCC(C)n1ccnc1/C=C/C(=O)/C=C/c1cc(OC)c(OC)c(OC)c1 (centres undefined) | – | 39 | – | 670 nM | 720 nM | 21 | 35 | 660 nM |
| CC(C)n1ccnc1/C=C/C(=O)/C=C/c1nc2ccccc2n1C(C)C | 293 | 138 | 30 nM | 130 nM | 180 nM | 52 | 141 | 260 nM |
| CC(C)n1ccnc1/C=C/C(=O)/C=C/c1cnc(N2CCOCC2)s1 | – | 20 | – | 1320 nM | 2270 nM | 10 | 11 | 1410 nM |
| CCCCn1ccnc1/C=C/C(=O)/C=C/c1nc2ccccc2n1CCCC | – | 85 | – | 310 nM | 190 nM | 34 | 134 | 400 nM |
| CCCn1c(/C=C/C(=O)/C=C/c2sc(C)nc2C(F)(F)F)nc2ccccc21 | – | 31 | – | 840 nM | 550 nM | 30 | 46 | 460 nM |
| CC(C)n1ccnc1/C=C/C(=O)/C=C/c1cnc(N2CCCCC2)s1 | – | 10 | – | 2550 nM | 3400 nM | 6 | 8 | 2170 nM |
| Cc1nc(C(F)(F)F)c(/C=C/C(=O)/C=C/c2nc3ccccc3n2C(C)C)s1 | 177 | 46 | 50 nM | 570 nM | 340 nM | 45 | 75 | 300 nM |
| O=C(/C=C/c1ccccn1)/C=C/c1nccs1 | – | 23 | – | 1130 nM | 550 nM | 30 | 46 | 450 nM |
| CCC(C)n1ccnc1/C=C/C(=O)/C=C/c1cc(C)on1 (centres undefined) | 81 | 50 | 110 nM | 530 nM | 310 nM | 57 | 82 | 240 nM |
| CC(C)CCn1ccnc1/C=C/C(=O)/C=C/c1nc2ccccc2n1CCC(C)C | – | 34 | – | 770 nM | 210 nM | 41 | 121 | 930 nM |
| CCC(C)n1ccnc1/C=C/C(=O)/C=C/c1conc1C (centres undefined) | – | 35 | – | 750 nM | 370 nM | 57 | 69 | 240 nM |
| Cc1cc(/C=C/C(=O)/C=C/c2ccccn2)no1 | – | 38 | – | 700 nM | 450 nM | 44 | 57 | 310 nM |
| CCC(C)n1ccnc1/C=C/C(=O)/C=C/c1nn(C)cc1Br (centres undefined) | 63 | 94 | 140 nM | 280 nM | 330 nM | 44 | 76 | 310 nM |
| CCCn1c(/C=C/C(=O)/C=C/c2ccccn2)nc2ccccc21 | 443 | 82 | 20 nM | 320 nM | 250 nM | 80 | 102 | 170 nM |
| CC(C)n1ccnc1/C=C/C(=O)/C=C/c1cnc(N2CCCC2)s1 | – | 7 | – | 3680 nM | 6860 nM | 3 | 4 | 4050 nM |
| COc1cc(/C=C/C(=O)/C=C/c2ccccn2)cc(OC)c1OC | – | 32 | – | 830 nM | 840 nM | 34 | 30 | 400 nM |
| CCCC(C)n1ccnc1/C=C/C(=O)/C=C/c1nc2ccccc2n1C(C)CCC (centres undefined) | 221 | 94 | 40 nM | 280 nM | 140 nM | 37 | 182 | 370 nM |
| Cc1cccc(/C=C/C(=O)/C=C/c2ccccn2)n1 | – | 42 | – | 630 nM | 540 nM | 45 | 47 | 300 nM |
| CC(C)Cn1ccnc1/C=C/C(=O)/C=C/c1nc2ccccc2n1CC(C)C | – | 71 | – | 370 nM | 200 nM | 24 | 127 | 560 nM |
| Cn1c(/C=C/C(=O)/C=C/c2ccccn2)nc2ccccc21 | – | 39 | – | 680 nM | 560 nM | 76 | 45 | 180 nM |
| COc1ccc(/C=C/C(=O)/C=C/c2ccccn2)cc1OC | – | 13 | – | 2050 nM | 1700 nM | 8 | 15 | 1760 nM |
| Cc1nc(C(F)(F)F)c(/C=C/C(=O)/C=C/c2nc3ccccc3n2C)s1 | – | 34 | – | 780 nM | 480 nM | 40 | 53 | 340 nM |
